Screening data as filed in PubChem BioAssay.
The list is not random: actives were taken first. Their share in the collection is about 5.5%.
HSV replic up = increases HSV replication in cells; AID 1956; HSV replication augmentation in cells, fold increase; actives 0.005% (n = 220,000); maximum fold increase; in the data active means maximum fold increase above about 1.5; inconclusive means no clear call, values can overlap the other calls; tested in PC3 cells
STAT1 inh = STAT1 signaling inhibition. inhibition, % at 5.5 µM. actives 0.35% (n = 200,000). AID 920. NIH 3T3 STAT1-luciferase reporter, IFN-gamma, luminescence;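 active means inhibition above a set limit, the mean inhibition across all tested compounds plus 3 SD, cut at about 34% in these data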
KCC2 mod = modulates chloride dependent transport by human KCC2 | KCC2 cells, thallium flux FluoZin-2 fluorescence | Q9H2X9 | B-score of Tl+ flux slope (higher = more flux/activation; lower = inhibition) at 10 µM | AID 1456 | actives 2.2% (n = 190,000);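 active means thallium flux slope and its plate-corrected score both differing from the plate sample mean at a set confidence after two filtering rounds, in either direction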;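 further: slope of fluorescence scaled to starting intensity during 10 to 20 s after thallium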
Target sequence (Q9H2X9 whole entry, looked up): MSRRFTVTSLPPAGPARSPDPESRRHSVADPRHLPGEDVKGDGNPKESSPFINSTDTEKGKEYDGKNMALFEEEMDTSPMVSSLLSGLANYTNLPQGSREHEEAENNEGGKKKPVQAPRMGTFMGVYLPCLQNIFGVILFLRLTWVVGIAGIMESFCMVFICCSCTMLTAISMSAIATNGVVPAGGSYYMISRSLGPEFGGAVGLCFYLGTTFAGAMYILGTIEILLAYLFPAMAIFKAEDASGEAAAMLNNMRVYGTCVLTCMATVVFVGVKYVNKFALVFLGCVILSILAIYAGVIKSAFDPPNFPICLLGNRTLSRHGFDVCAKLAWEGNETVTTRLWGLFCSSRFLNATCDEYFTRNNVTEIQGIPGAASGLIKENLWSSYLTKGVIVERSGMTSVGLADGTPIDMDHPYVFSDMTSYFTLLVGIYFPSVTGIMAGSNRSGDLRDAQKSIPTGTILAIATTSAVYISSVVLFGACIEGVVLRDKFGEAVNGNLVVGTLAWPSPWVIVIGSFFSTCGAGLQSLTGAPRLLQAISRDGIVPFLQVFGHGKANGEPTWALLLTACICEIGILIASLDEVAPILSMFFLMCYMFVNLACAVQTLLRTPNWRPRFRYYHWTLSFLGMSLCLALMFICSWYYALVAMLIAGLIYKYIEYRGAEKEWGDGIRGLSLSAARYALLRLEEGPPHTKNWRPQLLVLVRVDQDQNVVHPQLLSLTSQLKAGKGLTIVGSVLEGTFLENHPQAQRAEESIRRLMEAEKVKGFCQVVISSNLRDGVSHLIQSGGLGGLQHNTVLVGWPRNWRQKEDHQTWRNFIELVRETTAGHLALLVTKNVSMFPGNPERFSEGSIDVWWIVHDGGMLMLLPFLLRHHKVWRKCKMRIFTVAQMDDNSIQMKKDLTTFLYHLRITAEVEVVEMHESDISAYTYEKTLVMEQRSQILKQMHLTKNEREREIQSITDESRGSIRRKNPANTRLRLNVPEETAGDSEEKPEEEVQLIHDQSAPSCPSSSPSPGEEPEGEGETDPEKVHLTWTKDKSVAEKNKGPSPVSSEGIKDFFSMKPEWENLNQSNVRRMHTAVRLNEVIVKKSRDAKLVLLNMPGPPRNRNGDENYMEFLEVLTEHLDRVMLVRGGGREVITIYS
STAT3 act = STAT3 signaling activation; U3A cells, IL-6 STAT3-luciferase reporter, luminescence; 100% = signal with IL-6 EC80 alone; activation (% of control), % at 5.6 µM; actives 0.91% (n = 190,000); AID 871;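 active means activation above the screen-wide mean of compound activation plus 3 SD, cut at about 130% in these data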
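Test system: Human STAT1-deficient U3A cells with stable STAT3-luciferase reporter | Also added: Interleukin-6, 33 ng/mL | Timing: Compound pre-incubation 1 h before IL-6, then 6 h stimulation at 37 °C | Technique: Luciferase reporter luminescence | Read-out: Percent of IL-6-only median luminescence | Benchmarks: IL-6-only wells as 100% reference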
STAT1 activator = increases IFN-gamma driven STAT1 reporter signal. NIH 3T3 STAT1-luciferase reporter, luminescence; 100% = IFN-gamma alone, no compound. activation (% of control), % at 5.5 µM. actives 2.6% (n = 200,000). AID 932;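 active means activation above the screen-wide mean activation plus 3 SD, cut at about 130% in these data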
STAT3 inh-1 = reduces IL-6 driven STAT3 reporter signal | U3A cells, IL-6 STAT3-luciferase reporter, luminescence; host cell line lacks STAT1 | inhibition, % at 5.5 µM | actives 0.89% (n = 190,000) | AID 862;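 active means inhibition above the mean inhibition across all screened compounds plus 3 SD, cut at about 44% in these data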
STAT3 inh-2 = STAT3 inhibition, confirmation assay; shares compounds with STAT3 inh-1; U3A cells, IL-6 STAT3 luciferase reporter, luminescence; cell line lacks STAT1; inhibition, % at 5.7 µM; actives 45% (n = 1,200);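 active means inhibition above the hit cutoff computed for the primary STAT3 screen, cut at about 44% in these data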
NFkB inh 2 = inhibits NF-kappaB, counter-screen to STAT3 inhibitors; shares compounds with STAT3 inh-1; HEK293T NF-kB luciferase reporter, TNF-alpha induced; inhibition, % at 5.7 µM; actives 36% (n = 1,200);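 active means inhibition above the mean of solvent-only control wells plus 3 SD, cutoff set per campaign, cut at about 13% in these data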
STAT1 inh STAT3c = inhibits STAT1, counter-screen to STAT3 inhibitors; shares compounds with STAT3 inh-1; NIH 3T3 STAT1-luciferase reporter, IFN-gamma induced, luminescence; inhibition, % at 5.7 µM; actives 27% (n = 1,200); AID 1317;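 active means inhibition above the mean plus 3 SD of solvent-only control wells, limit set per screening run, cut at about 16% in these data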
Numbers stand for hits; 0 = inactive; ? = inconclusive; - = no result given; ! = not confirmed by another sample.

SMILES | HSV replic up | STAT1 inh | KCC2 mod | STAT3 act | STAT1 activator | STAT3 inh-1 | STAT3 inh-2 | NFkB inh 2 | STAT1 inh STAT3c
Cn1c(=O)c2c(ncn2CC(=O)OCC(=O)NCc2ccccc2Cl)n(C)c1=O | 0 | 0 | 0 | 0 | 0 | 0 | - | - | -
COc1ccc(NC(=O)C=C(C)C)cc1Cl | 0 | 0 | - | 0 | 0 | 0 | - | - | -
CCOC(=O)c1sc2nc(CC(=O)OC)nc(NCc3ccc(Cl)cc3)c2c1C | 0 | 0 | 0 | 0 | 0 | 44.2 | 49.8 | 0 | 0
CCN(CC)S(=O)(=O)c1cccc(NC(=O)COc2ncnc3sccc23)c1 | 0 | 0 | 0 | 0 | 0 | 0 | - | - | -
c1ccc(-n2nnc3c(N4CCOCC4)ncnc32)cc1 | 0 | 0 | 0 | 0 | 0 | 81 | 0 | 0 | 0
COc1ccc(OC)c(NC(=O)CSc2ncnc3c2cnn3-c2ccccc2Cl)c1 | 0 | 0 | 0 | 0 | 0 | 79 | 81 | 31 | 26
Cc1nc2cc(NC(=O)NCCCO)ccc2o1 | 0 | 0 | 0 | 0 | 0 | 0 | - | - | -
Cc1ccc2nc(-c3ccccc3N)[nH]c2c1 | 0 | 0 | 0 | 0 | 0 | 67 | 0 | 0 | 0
O=C1c2ccccc2C(=O)N1Cc1ccco1 | 0 | 0 | 0 | 0 | 0 | 0 | - | - | -
CC(C)Oc1ccc(C(=O)Nc2ccc(N(C)C)cc2)cc1 | 0 | 0 | 0 | 0 | 0 | 54 | 0 | 0 | 0
COc1ccc(-c2cc3nc4n(c(=O)c3s2)CCCCC4)cc1 | 0 | - | 0 | - | - | - | - | - | -
Cc1cccc(N2CCN(C(=O)C(Cc3ccccc3)n3cccc3)CC2)c1C (stereo unspecified) | 0 | 0 | 0 | 0 | 0 | 0 | - | - | -
CC(=O)c1c(C(C)=O)c(C)n(-c2cccc3cccnc23)c1C | 0 | 0 | 0 | 0 | 0 | 0 | - | - | -
O=C(O)c1cc([N+](=O)[O-])ccc1N1CCCCC1 | 0 | 0 | 0 | 0 | 0 | 0 | - | - | -
Cc1ccccc1NC(=S)N/N=C/c1ccc(O)cc1O | 0 | - | 0 | - | - | - | - | - | -
c1c2c(cc3sc(N4CCCCC4)nc13)OCO2 | - | 0 | - | 0 | 0 | 62 | 0 | 0 | 0
CCCCCc1cc(=O)oc2c(C(CCN(CC)CC)c3ccc(N(C)C)cc3)c(OC)cc(OC)c12 (stereo unspecified) | 0 | - | 0 | - | - | - | - | - | -
COc1ccc(CCNc2ccc(N3C(=O)CC(C)C3=O)cc2[N+](=O)[O-])cc1OC (stereo unspecified) | 0 | 0 | 0 | 0 | 0 | 70 | 58 | 17 | 0
CC1CCCCC1NS(=O)(=O)c1ccc(S(=O)(=O)NCc2ccncc2)cc1 (stereo unspecified) | 0 | 0 | 0 | 0 | 0 | 73.3 | 48.1 | 0 | 0
CC(=O)N(NC(=O)c1ccccc1Cl)C1CC(=O)N(c2ccc(C)cc2)C1=O (stereo unspecified) | 0 | 0 | - | 0 | 0 | 0 | - | - | -
Cn1cc([N+](=O)[O-])c(C(=O)Nc2nc(-c3ccc(Cl)cc3)cs2)n1 | 0 | 0 | - | 0 | 0 | 60 | 0 | 18 | 0
CCOC(=O)COc1ccc(S(=O)(=O)NCc2ccncc2)cc1 | 0 | 0 | 0 | 0 | 0 | 70.0 | 54.9 | 0 | 23.0
c1ccc2oc(-c3csc(N4CCOCC4)n3)cc2c1 | 0 | 0 | 0 | 0 | 0 | 58 | 0 | 0 | 0
CS/C(=N\S(=O)(=O)c1cccs1)Nc1ccc(Br)cc1F | 0 | 0 | 0 | 0 | 0 | 0 | - | - | -
C=CCn1c(CCC(O)CCCCC)n[nH]c1=S (stereo unspecified) | 0 | 0 | 0 | 0 | 0 | 0 | - | - | -
SMILES | HSV replic up | STAT1 inh | KCC2 mod | STAT3 act | STAT1 activator | STAT3 inh-1 | STAT3 inh-2 | NFkB inh 2 | STAT1 inh STAT3c
CS(=O)(=O)N1CCC(C(=O)c2cccc(Cl)c2)CC1 | 0 | 0 | - | 0 | 0 | 0 | - | - | -
O=C(O)CNC(=O)c1nc(-c2ccccc2)n(-c2ccccc2)n1 | 0 | 0 | 0 | 0 | 0 | 0 | - | - | -
N/C(=N\OC(=O)COc1ccc(Br)cc1Cl)c1ccccn1 | 0 | 0 | 0 | 0 | 0 | 57.1 | 0 | 0 | 0
Cc1ccsc1/C=C1\CCc2ccccc2C1=O | 0 | 0 | 0 | 0 | 0 | 78.2 | 48.3 | 0 | 0
O=C1C2C3c4ccccc4C(c4ccccc43)C2c2nc3ccccc3n21 (stereo unspecified) | 0 | 0 | 0 | 0 | 0 | 64 | 59 | 0 | 0
O=C(CSc1nnc(-c2ccco2)o1)c1ccccc1 | 0 | 0 | 0 | 0 | 0 | 0 | - | - | -
N#Cc1nc(N2CCCC2)nc(N2CCCC2)n1 | 0 | 0 | - | 0 | 0 | 55.7 | 56.1 | 27.7 | 0
CCOc1ccccc1NC(=S)Nc1ccc(S(N)(=O)=O)cc1 | 0 | 0 | 0 | 0 | 0 | 0 | - | - | -
CC(=O)c1ccc(N2CCN(C(=S)Nc3ccc(Oc4ccccc4)cc3)CC2)cc1 | 0 | 0 | 0 | 0 | 0 | 77.5 | 60.9 | 20.2 | 0
CC(C)Oc1cccc(C(=O)C2CCCN(Cc3cnc(N4CCOCC4)s3)C2)c1 (stereo unspecified) | 0 | 0 | 0 | 0 | 0 | 0 | - | - | -
CC1CCC(C(C)C)C(OC(=O)Cn2c(-c3ccccc3)[n+](C)c3ccccc32)C1 (stereo unspecified) | 0 | 0 | 0 | 0 | 0 | 53! | 0 | 0 | 22
CC(C)COc1ccc(C(=O)Nc2scc(-c3ccc(Cl)cc3Cl)c2C(N)=O)cc1 | - | 0 | 0 | 0 | 0 | 49 | 0 | 0 | 0
CC(C)Cn1c(N)c(C(=O)CSc2ccccc2)c(=O)n(C)c1=O | 0 | 0 | 0 | 0 | 0 | 45 | 44 | 0 | 0
CC(C)N1C(=O)CC2(CC[N+](C)(CCOC(=O)C(c3ccccc3)c3ccccc3)CC2)C1=O (stereo unspecified) | 0 | 0 | 0 | 0 | 0 | 0 | - | - | -
CC1CCN(CCCNC(=O)c2cc3sccc3n2C)CC1 | 0 | 0 | 0 | 0 | 0 | 0 | - | - | -
Cc1ccc(S(=O)(=O)NCc2ccncc2)cc1 | 0 | 0 | 0 | 0 | 0 | 67.5 | 0 | 20.8 | 24.7
CCOC(=O)c1sc(NC(=O)Nc2ccccc2F)nc1C | 0 | 0 | 0 | 0 | 0 | 74.7 | 60.8 | 39.1 | 0
CCOc1ccc(S(=O)(=O)NCc2ccncc2)cc1 | 0 | 0 | - | 0 | 0 | 88.5 | 81.6 | 33.7 | 23.5
C/C(=N\NC(=O)c1ccccc1O)c1cccs1 | 0 | 0 | 0 | 0 | 0 | 61 | 0 | 0 | 0
O=c1[nH]c(CSc2nc3ccccc3[nH]2)nc2c1cnn2-c1ccccc1 | 0 | 0 | 0 | 0 | 0 | 0 | - | - | -
COc1ccc(OCCSc2nnc(-c3ccc(OC)cc3)n2N)cc1 | 0 | 0 | 0 | 0 | 0 | 0 | - | - | -
CCOC(=O)C(C)Sc1nc2c([nH]c3ccccc32)c(=O)n1C (stereo unspecified) | 0 | 0 | 0 | 0 | 0 | 0 | - | - | -
CCc1nnc2sc(-c3ccc(NC(=O)c4ccc5c(c4)OCCO5)cc3)nn12 | 0 | 0 | 0 | 0 | 0 | 55 | 51 | 13 | 32
COc1ccccc1Oc1nc2c(c(=O)n(Cc3ccccc3F)c(=O)n2C)n1C | 0 | 0 | 0 | 0 | 0 | 0 | - | - | -
c1ccc(-c2cnc(-c3ccccc3)nc2)cc1 | 0 | 0 | 0 | 0 | 0 | 54 | 0 | 0 | 0
